SIRT5 block: sirtuin-5 (human) deacylase inhibition; AID 652115; Purified SirT5, succinyl-peptide AMC, trypsin-coupled fluorescence; 330,000 tested, 1.1% active; inhibition, % at 15 µM; Q9NXA8; in the data active means inhibition above about 15%; inconclusive means no clear call, values can overlap the other calls
Target sequence (Q9NXA8 whole entry, looked up): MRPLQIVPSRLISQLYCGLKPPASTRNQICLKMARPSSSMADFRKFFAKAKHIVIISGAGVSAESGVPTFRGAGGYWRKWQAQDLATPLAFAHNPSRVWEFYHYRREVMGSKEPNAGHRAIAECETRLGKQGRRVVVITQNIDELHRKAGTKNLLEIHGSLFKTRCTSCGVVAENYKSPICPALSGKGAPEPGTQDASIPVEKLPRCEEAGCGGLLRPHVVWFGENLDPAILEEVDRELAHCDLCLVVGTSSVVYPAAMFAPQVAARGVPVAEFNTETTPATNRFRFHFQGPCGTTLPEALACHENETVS
S100A4 inh HTS: blocks human S100A4 binding to myosin IIA peptide | AID 652163 | inhibition, % at 10.7 µM | S100A4/TAMRA-MyoIIA peptide fluorescence polarization | 360,000 tested, 0.14% active;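 active means mean inhibition of at least 70% across replicates, with every replicate also reaching that level; inconclusive means mean inhibition reaches 70% but some replicates fall short; inactive means mean inhibition below 70%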
Target sequence (P26447 whole entry, looked up): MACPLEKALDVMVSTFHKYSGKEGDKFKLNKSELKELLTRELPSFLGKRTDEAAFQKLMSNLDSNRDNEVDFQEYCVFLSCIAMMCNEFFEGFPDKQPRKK
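Material: S100A4 monomer protein | Medium: HEPES pH 7.2 with CaCl2, KCl, NaCl, DTT, Triton | Reagent: Labelled myosin peptide probe, 5 nM | Doses: One dose per compound | Times: 5 min incubation before reading | Benchmarks: Neutral control DMSO, positive control TFP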
Cneo AK release: causes C. neoformans cell lysis | lysis activity, % at 15 µM | adenylate kinase release luminescence, 4 h; normalised: neutral wells 0, clomiphene wells 100 | 360,000 tested, 0.2% active | AID 651654;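 active means mean lysis activity across replicates of at least 80%, whatever share of replicates individually reach that level; inactive means mean lysis activity below 80%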
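Assay system: C. neoformans cells. Amount: yeast cell density of 5 × 10^6 cells/mL. Technique: AK luminescence. Buffer or medium: YPD. Times: static 4 h at 37 °C with compound, 1 h detection. Dosing: single-point compound dose. Read-out: lysis from increased AK signal.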
PGC1a acetyl inh: PGC1a acetylation modulation, inhibitor mode | AID 651687 | U2OS PGC1a acetylation, AlphaScreen anti-acetyl-lysine; with virally co-expressed GCN5 acetyltransferase | inhibition, % at 15.6 µM | 350,000 tested, 0.17% active;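 active means every replicate shows inhibition of at least 40%; inconclusive means mean inhibition at least 40% but some replicate below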
Statin myotox sup: suppression of simvastatin myotoxicity | C2C12 myotubes + simvastatin, ATP luminescence, 48 h; scaled: DMSO 0, geranylgeraniol control 100 | rescue of ATP level, % at 7.49 µM | 330,000 tested, 0.78% active | AID 602340;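 active means mean ATP rescue above about 67%, or every replicate alone reaching that limit, limit read from the data, passing the limit was not always enough; inconclusive means no clear call, values can overlap the other calls; inactive means mean under the limit and some replicate under it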;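 further: myotubes were challenged with 10 µM simvastatin during compound exposure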
rRNA inh HTS: selective bacterial rRNA inhibition in E. coli | 350,000 tested, 1.6% active | GFP signal change (wild-type ribosome), % (test concentration not listed) | AID 720706 | E. coli WT GFP vs humanized-ribosome RFP mutants, fluorescence, 24 h; hits give low values; DMSO median 0, no signal -100;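 active means significant combined selectivity score with lowered wild-type GFP, culture density cut under 30%, mutant RFP and density less affected; inactive means any of these conditions unmet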
AID977621: growth inhibition of wild-type GFP E. coli, dose response, H69 mutant RFP, cherry-pick | shares compounds with rRNA inh HTS | E. coli wild-type GFP strain growth, fluorescence, 24 h | activity change, negative = inhibition at 50 µM | 1,900 tested, under 10 active | AID 977621;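 active means Wild-type ribosome reporter drop at least double the humanized mutant ribosome reporter drop, growth loss under a set limit; inconclusive means no clear call, values can overlap the other calls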;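 further: wild-type GFP and H69 mutant RFP strains grown together 50/50 in each well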
AID977628: E. coli growth inhibition, wild-type GFP versus h24 humanized RFP strain, dose response, h24 mutant RFP vs wild-type GFP, cherry-pick; shares compounds with rRNA inh HTS; E. coli WT GFP strain growth, fluorescence, 24 h; activity change, negative = inhibition at 50 µM; 1,900 tested, under 10 active;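 active means compound lowering the normal-ribosome reporter at least twice as much as the humanized-ribosome reporter, growth loss under a set limit; inconclusive means no clear call, values can overlap the other calls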;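 further: wild-type GFP and h24 humanized RFP strains co-cultured 1 to 1 per well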
Numbers stand for hits; . = inactive; ? = inconclusive; / = no result shown. Rows were chosen to be rich in hits. Some 3% of all compounds tested hit in one or more screens of this group.

SMILES | SIRT5 block | S100A4 inh HTS | Cneo AK release | PGC1a acetyl inh | Statin myotox sup | rRNA inh HTS | AID977621 | AID977628
COc1cc(/C=C2\SC(=Nc3ccccc3)NC2=O)cc(Cl)c1O | . | . | . | . | . | . | / | /
CC(=O)Nc1cccc(NC(=O)c2c(-c3c(Cl)cccc3Cl)noc2C)c1 | . | . | . | . | . | -17 | . | .
CCC(=O)Nc1ccc2c(c1)OC[C@H](C)N(Cc1cccnc1)C[C@H](C)[C@H](OC)CN(C)C2=O | . | . | . | . | . | . | / | /
CSc1ccccc1OCc1cc(C(=O)N(C)Cc2nonc2C)no1 | . | . | . | . | . | -30 | . | .
Cc1noc(C)c1CSc1nc2sc3c(c2c(=O)n1C)CCCC3 | / | / | . | . | . | / | / | /
C=CCN(c1ccccc1)S(=O)(=O)c1ccc(Cl)c(C(=O)OCC(=O)NCCCN2CCCC2=O)c1 | . | . | . | . | . | -23 | . | /
CCOC(=O)C(CC)Sc1cc(C)nc2ccc(OC)cc12 (stereo not drawn) | . | . | . | . | . | -30 | . | /
C[C@@H]1CN([C@@H](C)CO)C(=O)c2cccc(NC(=O)Nc3ccc(C(F)(F)F)cc3)c2O[C@@H]1CN(C)Cc1ccc(-c2ccccc2)cc1 | . | . | . | . | . | . | / | /
Cc1ccc2[nH]c(=O)c(CN(CCCN3CCOCC3)C(=O)NC3CCCCC3)cc2c1 | / | / | . | / | . | / | / | /
COC(=O)c1sc(-c2ccc(C(C)(C)C)cc2)cc1NC(=O)c1ccccc1C(=O)O | . | . | / | . | / | -16.8 | . | /
CCOC(=O)c1c(C)nc(C)c(C(=O)OCC)c1-c1cccnc1 | . | . | . | / | . | . | / | /
O=C(Nc1cccc(F)c1)N1[C@@H]2CNC[C@H]1C2c1ccc(-c2ccncc2)cc1 (stereo partly drawn) | . | . | / | . | / | -25 | . | .
CCCNC(=O)N1CC2(CN(S(=O)(=O)c3cccc(OC)c3)C2)c2c(n(C)c3cc(OC)ccc23)[C@@H]1CO | / | / | / | / | / | . | / | /
COC(=O)C[C@H]1CC[C@H]2[C@H](COc3ccc(NC(=O)Nc4cccc(Cl)c4)cc3C(=O)N2C)O1 | . | . | . | . | . | . | / | /
Cc1cccc(NCC(=O)N/N=C/c2cccc(Br)c2)c1 | . | . | / | . | / | . | / | /
COC(=O)c1ccc(C(=O)Nc2ccc3nc(-c4ccncc4)[nH]c3c2)cc1 | . | . | . | / | . | -28 | . | .
CCOCCCNC(=O)C(NC(=O)c1ccccc1O)c1ccc(C)cc1 (stereo not drawn) | . | . | / | . | / | -19 | . | .
COc1ccc(-c2cc(C(=O)O)nc3ccc4ccccc4c23)cc1OC | . | . | / | . | / | -29 | . | /
CCOC(=O)CCSc1nc(N2CCOCC2)c2c(c1C#N)CC(C)(C)OC2 | . | . | / | / | / | . | / | /
O=C(NNS(=O)(=O)c1ccc(Br)cc1)c1sccc1-n1cccc1 | . | . | / | . | / | . | / | /
C[C@@H]1CCCCO[C@H](CN(C)C)[C@H](C)CN([C@@H](C)CO)C(=O)c2cc(NC(=O)Nc3cccc4ccccc34)ccc2O1 | . | . | . | . | . | -36.3 | . | .
Cc1noc(C)c1S(=O)(=O)Nc1ccc2c(c1)C(=O)N([C@@H](C)CO)C[C@@H](C)[C@H](CN(C)C(=O)c1ccccc1)OCCCC[C@H](C)O2 | . | . | . | . | / | . | / | /
COc1ccc(S(=O)(=O)Nc2ccc3c(c2)C(=O)N([C@H](C)CO)C[C@@H](C)[C@H](CN(C)C(=O)CCC(F)(F)F)OCCCC[C@@H](C)O3)cc1 | . | . | . | . | / | . | / | /

From PubChem BioAssay
